Consider 2 molecules from PMC8945107 (ACS Omega, 2022).

Molecules are shown by their SMILES.

Test [1] has as its system NCI-H460. The test can be described thus: MTT antiproliferative assay, NCI-H460. It counts as cell-based. As to conditions: Homo sapiens, NCI-H460, 48 h, read-out: IC50 NCI-H460. The method, boiled down:
(§1)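 Cells in 96-well plates were preincubated 24 h, then exposed to test compound 48 h. MTT solution (5 mg/mL stock) was added for 4 h, medium removed, formazan dissolved in DMSO, plate shaken 1 min and absorbance read at 570 nm. Three independent experiments.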

Test [2] concerns PC-3. The test can be described thus: MTT antiproliferative assay, PC-3. It counts as cell-based. As to conditions: Homo sapiens, PC-3, 48 h, read-out: IC50 PC-3. In outline: as §1
The subject of test [3] is human bronchial epithelioid cells (HBE). The test can be described thus: MTT antiproliferative / cell viability assay, HBE. Particulars: 48 h, read-out: IC50 HBE. It counts as cell-based. In outline:
as §1

The test system of test [4] is A549 cells. Description: Detection of intracellular ROS. It counts as cell-based, human. Particulars: 10 mM NAC with 2 μM 5e, 12 h. In outline: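 A549 cells in 6-well plates were pretreated with NAC for 2 h, then treated with test compound. Afterward they were stained with 10 μM DCFH-DA in FBS-free medium for 0.5 h in the incubator and washed twice with PBS. Cells were collected, resuspended in PBS and analysed by flow cytometry.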

The subject of test [5] is A549 cells. Description: Vacuolization, fluorescence inverted microscope. It counts as cell-based, human. As to conditions: 10 mM NAC with 2 μM 5e; vacuolization 12 h, MTT 24 h. The method, boiled down:
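A549 cells were given 2 μM test compound for 12, 24 or 36 h, or 1–4 μM for 24 h, and photographed on an inverted fluorescence microscope. For antioxidant co-treatment, 10 mM NAC was combined with 2 μM compound. Vacuolization was imaged at 12 h, and viability was measured by MTT at 24 h (absorbance 570 nm after DMSO solubilisation).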

For `COc1cccc2c1C(=O)c1c(O)c3c(c(O)c1C2=O)C[C@@](O)(C(=O)CO)C[C@@H]3O[C@H]1C[C@H](N)[C@H](O)[C@H](C)O1` [DOX, Doxorubicin], the results for the IC50 in test [1], in test [2] and in test [3] were 3.14 ± 0.57 µM, 1.13 ± 0.2 µM and 2.54 ± 0.16 µM, respectively.
As for `CC(=O)N[C@@H](CS)C(=O)O` [NAC, N-acetylcysteine], in test [4], the “effect of NAC on ROS level induced by 5e” value was “could inhibit the level of ROS”. Besides, in test [5], the “effect of NAC on vacuolization and cell death induced by 5e” value was “could not remarkably suppress vacuolization and cell death”.
